Assay results gathered from unrelated publications.
Each line is one published result; the experiments were not run side by side.
Matrix: plasma

Compound	host	route	dose	notes	quantity	value
COc1ccc2c(c1)CN(C(=O)CCN1CCC(Cc3ccccc3)CC1)CC[S@@+]2[O-]	male human	intravenous	0.6 mg/kg	healthy volunteers	AUC(0-inf)	3240 ng·h/mL
C=CC(=O)NC1CCN(c2ncc3ncnc(Nc4ccc(Oc5ccc6c(c5)ncn6C)c(C)c4)c3n2)CC1	male human	intravenous	100 µg	single dose, healthy volunteers	AUC(0-inf)	0.00269 µM·h
COc1ccc(-c2c(Nc3ccccn3)[nH]c3c(C4=CCCCC4)c(-c4ccccc4)nn3c2=O)cc1	human	oral	200 mg once daily	multiple doses, steady state, patients	AUC(0-t)	108000 ng·h/mL
CC(C)n1c(C2CCNCC2)nc2c([N+](=O)[O-])c(Br)c(Br)cc21	human	oral	150 mg	patients	AUC(0-t)	2880 ng·h/mL
OC[C@H]1O[C@@H](c2cc(Cc3ccc(C4CC4)cc3)c(Cl)c3c2CCO3)[C@H](O)[C@@H](O)[C@@H]1O	human	oral	0.3 mg	single dose, fasted	AUC(0-inf)	33.3 ng·h/mL
CC(=O)N(C)[C@H]1CCN(C(=O)c2cnc3c(c2)C[C@](C)(c2ccc(F)cc2)N3)C1	male human	oral	15 mg	multiple doses, once daily	AUC(0-inf)	2.22 µM·h
O=C(COc1ccc(Cl)cc1)NC12CC(c3nnc([C@H]4C[C@@H](OC(F)(F)F)C4)o3)(C1)C2	human	oral	145 mg	multiple doses, once daily, steady state, healthy volunteers	AUC	141 µM·h
COc1ccc(F)cc1C(=O)NCc1ccc(-c2nn([C@@H](C)C(F)(F)F)c(N)c2C(N)=O)cc1	human	oral	200 mg	single dose, fasted	AUC(0-inf)	90200 ng·h/mL
N#Cc1cccc(-c2ccc3ncc(-c4cc(F)cc(F)c4)c(N4CCC(N)CC4)c3c2)c1O	male human	oral	20 mg	single dose	AUC	2360 ng·h/mL
